SUMO1 PPI mod: modulators of SUMO1 protein-protein interactions, primary screen, biochemical, uHTS. AID 602429, 2012. hit rate 0.33% among 360,000. inhibition, % at 20 µM. SUMO1 binding to a labelled peptide, TR-FRET, 1 h. Small ubiquitin-related modifier 1 (Homo sapiens), P63165; in the data active = inhibition above about 37%
Target sequence (P63165 whole entry, looked up): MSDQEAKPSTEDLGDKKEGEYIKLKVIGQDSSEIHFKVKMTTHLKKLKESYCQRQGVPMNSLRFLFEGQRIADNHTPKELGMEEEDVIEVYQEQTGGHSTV
LMPTP block: LMPTP phosphatase inhibitors, primary screen, biochemical, fluorescence intensity, uHTS; hit rate 0.22% among 360,000; inhibition, % at 20 µM; Low molecular weight phosphotyrosine protein phosphatase (Homo sapiens), P24666; recombinant LMPTP-A, OMFP fluorogenic substrate;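 active = compounds that cut the enzyme signal by at least half of the control window in the single-dose screen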
Target sequence (P24666 whole entry, looked up): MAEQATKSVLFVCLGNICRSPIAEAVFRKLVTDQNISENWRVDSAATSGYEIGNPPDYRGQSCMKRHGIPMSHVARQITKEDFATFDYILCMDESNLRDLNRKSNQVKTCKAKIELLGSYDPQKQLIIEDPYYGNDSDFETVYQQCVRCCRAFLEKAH
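Material: LMPTP-A; amount: 0.625 nM enzyme; doses: single 20 µM dose; times: reaction 50 min, room temperature, dark; technique: fluorescence intensity of OMFP turnover product; benchmarks: no-enzyme and uninhibited controls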
Scp1 inh: Scp-1 phosphatase inhibitors, primary screen, biochemical, colorimetric, uHTS; Carboxy-terminal domain RNA polymerase II polypeptide A small phosphatase 1 (Homo …; Recombinant Scp1, phosphopeptide, malachite green phosphate absorbance; inhibition, % at 20 µM; hit rate 0.88% among 340,000; AID 493091, 2011;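 active = inhibition above about 50% at 20 µM, limit read from the data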
Target sequence (Q9GZU7 76-261 limits assumed): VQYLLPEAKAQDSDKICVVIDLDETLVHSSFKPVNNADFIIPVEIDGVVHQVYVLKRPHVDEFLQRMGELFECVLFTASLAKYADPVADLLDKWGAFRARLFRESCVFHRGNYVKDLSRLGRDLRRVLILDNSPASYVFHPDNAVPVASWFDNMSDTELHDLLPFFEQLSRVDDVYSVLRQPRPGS
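Incubation: 45 min enzyme reaction at room temperature / System: truncated SCP-1 phosphatase (76-261aa) / Reagent: Phospho 17-mer peptide substrate / Buffer or medium: Acidic Tris acetate buffer with magnesium and detergent / Signal: absorbance at 630 nm / Doses: one concentration, 20 µM, with 1.0% DMSO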
STEP block: STEP phosphatase inhibitors, primary screen, biochemical, fluorescence intensity, uHTS | Tyrosine-protein phosphatase non-receptor type 5 (Homo sapiens), P54829 | recombinant STEP, OMFP fluorogenic substrate | inhibition, % at 20 µM | hit rate 0.25% among 360,000 | AID 588621, 2011;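 active = inhibition at 20 µM, scaled per plate between control wells, above about 37%, limit read from the data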
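Also added – OMFP at 25 µM · Test system – STEP tyrosine phosphatase · Technique – FITC-channel fluorescence of OMFP product · Schedule – 20 min at room temperature, dark · Evaluation – control-normalized % inhibition with plate pattern correction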
DNMT1 block: human DNMT1 methyltransferase inhibitors, primary screen, biochemical, molecular beacon, fluorescence, HinP1I cleavage, uHTS. DNA (cytosine-5)-methyltransferase 1 (Homo sapiens), P26358. inhibition (reported as % activation of signal), % at 10 µM. hit rate 0.83% among 360,000; in the data active = inhibition above about 50%
Beacon interf DR: spectral interference with molecular beacon fluorescence, dose response, artefact control for DNMT1 inhibitor project, biochemical, fluorescent molecular beacon | shares compounds with DNMT1 block | spectral interference counter-screen | IC50, µM | 200 tested, under 10 active | AID 602382, 2012; call rule not given here
DNMT1 confirm: DNMT1 methyltransferase inhibitor retest, confirmation, biochemical, molecular beacon, fluorescence, single concentration. shares compounds with DNMT1 block. inhibition, % at 10 µM. hit rate 8% among 2,300. DNMT1 molecular beacon HinP1I cleavage;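 active = average inhibition of at least 30% in the single-concentration confirmation test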
DNMT1 interf: beacon fluorescence artifact counter-screen; activation (fluorescence interference), % at 10 µM; DNMT1 molecular beacon spectral interference counterscreen, fluorescence 485/520; hit rate 1% among 2,300; shares compounds with DNMT1 block; AID 602387;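 active = activation of at least 30% at 10 µM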;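 also: DNMT1 catalytic domain with a HinP1I cleavage step and a FAM/dabcyl DNA beacon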
Numbers stand for hits; i = inactive; nt = not tested or not shown. The list is not random: actives were taken first. Their share in the collection is about 1.7%.

SMILES	SUMO1 PPI mod	LMPTP block	Scp1 inh	STEP block	DNMT1 block	DNMT1 confirm	DNMT1 interf	others
C=C1C(=O)OC2C1CCC(C)=C1C(=O)C3OC3(C)C12 (configuration not stated)	i	i	i	i	72	i	i
CCOc1ccc(CCNC(=O)C2CC=CCC2C(=O)OC(C)C)cc1OCC (configuration not stated)	i	i	i	i	i	nt	nt
CN1CCN(C(=O)/C(=C/c2cccnc2)NC(=O)c2cccc(Br)c2)CC1	i	i	i	i	i	nt	nt
O=C(COC(=O)c1cc(-c2ccco2)nc2ccccc12)NCc1ccc2c(c1)OCO2	i	i	i	i	76.6	i	i
CN(C(=O)COC(=O)Cn1cnc2ccccc21)C1CCCCC1	i	i	i	i	i	nt	nt
CCOc1cc(-c2c(C#N)c(N)nc3c2CCc2ccccc2-3)ccc1O	i	i	i	i	i	nt	nt
CN(C)CC1CCC/C(=C\c2ccc(OC(=O)/C=C/c3ccc(Cl)c(Cl)c3)cc2)C1=O (configuration not stated)	i	i	i	i	50.4	i	i
CC(C)C[C@H]1CNC(=O)C(=O)N1CC1CCN(CCc2ccccc2)CC1	i	i	nt	i	i	nt	nt
S=c1[nH]nc(-c2cc(-c3ccccc3)n[nH]2)n1/N=C/c1ccc(Cl)c(Cl)c1	98	i	i	i	83	i	i
O=C1NN(c2ccc(Cl)cc2)C(=O)/C1=C\c1ccc(-c2cccc(C(=O)O)c2)o1	40	82	94	97	95	34	i	Beacon interf DR=i
CC(C)[C@H](NC(=O)C1CCN(S(=O)(=O)c2ccc(F)cc2)CC1)C(=O)NCc1ccncc1	i	i	i	i	i	nt	nt
Cc1cc2nc(-c3ccc(NC(=O)C(C)C)cc3)oc2cc1C	i	i	i	i	62.9	i	i
O=C(CCCN1C(=O)/C(=C/c2ccco2)SC1=S)Nc1cccc(C(=O)O)c1	50.3	i	51.2	i	86.1	i	i
CN1CCN(C(=S)C(=O)NCc2ccccc2)CC1	i	i	i	i	i	nt	nt
CCCN(C(=O)COC(=O)CCC(=O)c1ccccc1)c1c(N)n(Cc2ccccc2)c(=O)[nH]c1=O	i	i	nt	i	i	nt	nt
Cc1cc(NS(=O)(=O)c2ccc(NC(=O)Cc3cccs3)cc2)no1	i	i	i	i	i	nt	nt
CC12CCC3c4ccccc4CCC3(CO1)C2 (configuration not stated)	i	i	nt	i	i	nt	nt
O=C(COC(=O)CCN1C(=O)/C(=C\C=C\c2ccccc2)SC1=S)Nc1cc(F)ccc1F	i	i	i	i	75	i	i
CC(C)(CNC(=O)c1ccc(NS(=O)(=O)c2ccc(Br)cc2)cc1)N1CCOCC1	i	i	i	i	i	nt	nt
O=C(CCCN1C(=O)/C(=C\c2ccco2)SC1=S)Nc1ccc(O)cc1C(=O)O	63.5	i	68.8	43.0	98.6	i	i
Cc1ccc(C2C(/C=C3/SC(=S)NC3=O)=C(c3cccs3)Oc3ccccc32)cc1 (configuration not stated)	i	i	i	i	83.1	71.6	i	Beacon interf DR=i
CC(C)Cn1c(N)c(C(=O)COC(=O)c2cc(-c3ccco3)nc3ccccc23)c(=O)n(C)c1=O	i	i	i	i	81	i	i
COC(=O)C1=C(CS(=O)(=O)c2ccccc2)NC(=O)NC1c1ccc(O)cc1 (configuration not stated)	i	i	i	i	i	nt	nt
CCOc1ccc(S(=O)(=O)/N=C(/Nc2ccc(C(C)=O)cc2)c2ccccc2)cc1	i	i	i	i	i	nt	nt
Cc1cccc(NC(=O)c2cc3c(=O)n4ccccc4nc3n(CC(C)C)c2=N)c1	i	i	i	i	62	i	i
SMILES	SUMO1 PPI mod	LMPTP block	Scp1 inh	STEP block	DNMT1 block	DNMT1 confirm	DNMT1 interf	others
CN1C[C@@H]2[C@@H]3C(=O)N(C)C(=O)[C@@H]3[C@](C)(C1=O)N2C(=O)c1ccc(Br)cc1	i	i	i	i	i	nt	nt
COc1ccc(N(C(=O)Cn2nnc(-c3ccccc3F)n2)C(C(=O)NCC2CCCO2)c2ccc(Cl)cc2)cc1 (configuration not stated)	i	i	i	i	53	i	i
CCOC(=O)C1=C(C)N=c2s/c(=C/c3ccc(OCC(=O)O)cc3)c(=O)n2C1c1cc(OC)c(OC)c(OC)c1 (configuration not stated)	i	i	i	i	i	nt	nt
CC1(C)Cc2c(sc(NC(=O)/C=C/C(=O)O)c2C#N)CO1	i	i	i	i	i	nt	nt
COc1cccc(C(O)c2ncc(-c3ccc(C(F)(F)F)cc3)[nH]2)c1 (configuration not stated)	i	i	nt	i	i	nt	nt
Nc1nnnn1/N=C/c1ccccc1O	i	i	i	i	i	nt	nt
CC(C)OCCCNC(=O)c1c(N)n(/N=C/c2cccs2)c2nc3ccccc3nc12	i	i	i	i	60	i	i
O=C(CSCc1ccc(Cl)cc1)Nc1ccc(-c2nnc(-c3ccccc3)o2)cc1	i	i	i	i	72	i	i
Cc1ccc(-n2nc3c(c2NC(=O)c2ccc(Br)o2)CSC3)c(C)c1	i	i	i	i	53.3	i	i
O=C(CCN1CCCCC1)c1ccccc1	i	i	i	i	i	nt	nt
Cc1cc(C)cc(NC(=S)NC2CC3CCCC(C2)N3C2CC2)c1 (configuration not stated)	i	i	i	i	i	nt	nt
CCCCc1cc(=O)oc2cc(C)c(CN3CCCC3)c(O)c12	i	i	i	i	96	i	i
Cn1ncc(Br)c1C(=O)N/N=C/c1cccc(OC2CSC2)c1	i	i	i	i	i	nt	nt
O=C(O)CCCCC1SCC2NC(=O)NC21 (configuration not stated)	i	i	i	i	82	i	i
Cc1ccsc1/C=N/N=C/c1sccc1C	i	i	i	i	56.0	i	i
CN(CC1CCCO1)S(=O)(=O)c1ccc(C(=O)Nc2nc3cc4c(cc3s2)OCO4)cc1 (configuration not stated)	i	i	i	i	64	i	i
CC1CCN(S(=O)(=O)c2ccc(NC(=O)Cn3nnc(-c4ccccc4)n3)cc2)CC1	i	i	i	i	56.2	i	i
Cc1ccc2oc(-c3ccc(C)c(NC(=O)Cc4cccs4)c3)nc2c1	i	i	i	i	51.9	i	i

Screens deposited in PubChem BioAssay by Sanford-Burnham Center for Chemical Genomics.
